From ChEMBL document CHEMBL1140925, “Nuclear factor-kappaB mediated inhibition of cytokine production by imidazoline scaffolds” (J Med Chem, 2009) come the findings set out here.

Calls of active or inactive are those of the source. No cut-off for these calls is given here.

Assay [1] can be described thus: (§1) Inhibition of TNF-alpha-induced NF-kappaB-mediated transcription expressed in human HeLa cells preincubated for 30 mins before addition of TNFalpha measured after 8 hrs by luciferase reporter gene assay. Format: cell-based. In a few lines:
(§2)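 HeLa/NF-κB-luc cells (5.0 × 10⁵ cells/mL) were grown 24 h, then switched to serum-free DMEM. They were pretreated 30 min at 37 °C with 0.05–20 µM imidazoline (1% DMSO vehicle), then stimulated with 25 ng/mL TNF-α for 8 h. Steady-Glo luminescence was normalized to TNF-α activation, and EC50 was taken from a variable-slope sigmoidal fit. Values are the mean of two independent experiments.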

Assay [2] concerns HeLa. Described as §1. Format: cell-based. In a few lines: as §2
For assay [3], the system named is HeLa. Nature of the assay: Induction of NF-kappaB-mediated transcription expressed in human HeLa cells at 20 uM by luciferase reporter gene assay. Format: cell-based. The method, boiled down:
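Stably integrated NF-κB-luc HeLa cells, hygromycin-selected, were exposed to 20 µM imidazoline without TNF-α activation. Firefly luciferase was read after 8 h, and signal was normalized to the TNF-α activation control.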

Assay [4] has as its system Blood. Nature of the assay: Antiinflammatory activity in human whole blood assessed as inhibition of IL-1-beta-induced TNFalpha production preincubated 2 hrs before addition of IL1-beta measured after 18 hrs by ELISA. Format: functional, tissue-based. In a few lines: (§3)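 Human blood from donors with white count in the normal range, diluted 1:10 in RPMI-1640 with 10% FBS, penicillin and streptomycin. Aliquots were preincubated with vehicle (0.1% DMSO final) or compound at 10, 3, 1, 0.3 or 0.1 µM final for 2 h at 37 °C, 5% CO2. IL-1β (200 U/mL) was then added for 18 h, and plasma was collected and frozen. Cytokine was measured by ELISA.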

Assay [5] deals with Blood. Nature of the assay: Antiinflammatory activity in human whole blood assessed as inhibition of IL-1-beta-induced IL6 production preincubated 2 hrs before addition of IL1-beta measured after 18 hrs by ELISA. Format: functional, tissue-based. The method, boiled down: as §3
For assay [6], the system named is HeLa. Nature of the assay: Inhibition of TNF-alpha-induced NF-kappaB-mediated transcription expressed in human HeLa cells co-transfected with renilla luciferase-TK gene preincubated for 30 mins before TNFalpha challenge measured after 8 hrs by dual-glo luciferase reporter gene assay. Format: cell-based. The method, boiled down:
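HeLa cells were transiently cotransfected (lipofectamine 2000, 5–6 h) with 6×κB pNF-κB-luc and the pRL-TK Renilla control, then grown 24 h. They were pretreated 30 min with 0.312–20 µM (1% DMSO vehicle), then stimulated with 25 ng/mL TNF-α for 8 h at 37 °C. Dual-Glo firefly signal was normalized to Renilla luminescence.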

`c1ccc(Cn2c(-c3ccccc3)nc(-c3ccccc3)c2-c2ccccc2)cc1` yielded an EC50 in assay [1] of 27.7 µM. The Activity result in the assay on HeLa [2], in the assay with Blood [4] and in the assay on Blood [5] was “Dose-dependent effect” in each case. In addition, the logEC50 with HeLa [2] amounted to 1.44. In addition, in the assay with HeLa [3], the outcome was inactive.
For `CCOC(=O)[C@]1(c2ccccc2)N=C(c2ccccc2)N(Cc2ccccc2)[C@@H]1c1ccccc1` [listing 1 of 2 here], the EC50 in assay [1] amounted to 1.6 µM. Besides, the IC50 was found to be 600 nM in the assay with Blood [4] and 200 nM in the assay with Blood [5].
Molecule `CCOC(=O)[C@@]1(c2ccccc2)N=C(c2ccccc2)N(Cc2ccccc2)[C@H]1c1ccccc1` gave an EC50 in assay [1] of 2.9 µM. Besides, the Activity result in the assay on HeLa [2], in the assay on Blood [4] and with Blood [5] was “Dose-dependent effect” in each case. The logEC50 in the assay on HeLa [2] turned out to be 0.469. Further, the result with HeLa [3] was inactive. For the same molecule, the IC50 in the assay with Blood [4] (Homo sapiens, Blood) stood at 700 nM; in the assay with Blood [5] (Homo sapiens, Blood) it was 583 nM.
For `CCOC(=O)[C@]1(c2ccccc2)N=C(c2ccccc2)N(Cc2ccccc2)[C@@H]1c1ccccc1` [listing 2 of 2 here], the Activity entry in the assay on HeLa [2], in the assay on Blood [4] and in the assay with Blood [5] was “Dose-dependent effect” each time. Moreover, the logEC50 with HeLa [2] came out at 0.209. Moreover, in the assay on HeLa [3], the result was inactive.
In assay [1], `OC[C@]1(c2ccccc2)N=C(c2ccccc2)N(Cc2ccccc2)[C@@H]1c1ccccc1` (racemic) had an EC50 above 20 µM. For the same molecule, the Activity result with HeLa [2] and with Blood [5] was “Dose-dependent effect” in each case. In addition, the outcome with HeLa [3] was inactive. The logIC50 in the assay on Blood [4] is on record as 1.29. Moreover, the IC50 in the assay on Blood [5] (Homo sapiens, Blood) was above 20000 nM.
`O=C(OCc1ccccc1)[C@]1(c2ccccc2)N=C(c2ccccc2)N(Cc2ccccc2)[C@@H]1c1ccccc1` (racemic): the response in assay [1] was half-maximal at 3.5 µM (EC50). The Activity result in the assay with HeLa [2], in the assay with Blood [4] and in the assay with Blood [5] was “Dose-dependent effect” each time. In the assay on HeLa [2], this molecule had a logEC50 of 0.54. Besides, the outcome with HeLa [3] was inactive. Besides, the logIC50 in the assay with Blood [4] was 0.51; in the assay with Blood [5] it was 0.77. In addition, in the assay with Blood [4] (Homo sapiens, Blood), the IC50 was found to be 3200 nM.
Regarding `NC(=O)[C@]1(c2ccccc2)N=C(c2ccccc2)N(Cc2ccccc2)[C@@H]1c1ccccc1` (racemic), the EC50 in assay [1] worked out at 26.2 µM. Besides, the Activity entry with HeLa [2] and in the assay with Blood [5] was “Dose-dependent effect” throughout. The same molecule displayed a logEC50 in the assay with HeLa [2] of 1.55. For the same molecule, in the assay with HeLa [3], the result was inactive. Also, the logIC50 in the assay with Blood [4] came to 1.668; with Blood [5], 1.08. Besides, the IC50 in the assay with Blood [4] (Homo sapiens, Blood) is above 20000 nM; in the assay on Blood [5] (Homo sapiens, Blood), 11900 nM.
Regarding `c1ccc(CN2C(c3ccccc3)=N[C@H](c3ccccc3)[C@H]2c2ccccc2)cc1` (racemic), the EC50 in assay [1] stood at 4.59 µM. Besides, in the assay on HeLa [2], the Activity result is “Dose-dependent effect” and the logEC50 worked out at 0.66. For the same molecule, the outcome in the assay with HeLa [3] was inactive. Also, in the assay with Blood [4], the Activity entry is “Dose-dependent effect” and the logIC50 is recorded as 0.39. The Activity entry in the assay with Blood [5] was “Dose-dependent effect”. The IC50 in the assay with Blood [5] (Homo sapiens, Blood) was found to be 2470 nM.
As for `c1ccc(CN2C(c3ccccc3)=N[C@@H](c3ccccc3)[C@H]2c2ccccc2)cc1` (racemic), the EC50 in assay [1] worked out at 11 µM. The Activity entry in the assay with HeLa [2], in the assay with Blood [4] and with Blood [5] was “Dose-dependent effect” throughout. In addition, the logEC50 in the assay with HeLa [2] came out at 1.04. Also, the outcome in the assay with HeLa [3] was inactive. Besides, in the assay with Blood [4], the logIC50 is 0.38. In addition, the IC50 in the assay on Blood [5] (Homo sapiens, Blood) is 2400 nM.
Take `COC(=O)[C@]1(c2ccccc2)N=C(c2ccccc2)N(Cc2ccccc2)[C@@H]1c1ccccc1` (racemic): the EC50 in assay [1] was found to be 7.47 µM. Besides, in the assay with HeLa [2], the Activity result was “Dose-dependent effect” and the logEC50 is 0.87. In addition, the result in the assay on HeLa [3] was inactive. In the assay on Blood [4], the Activity entry was “Dose-dependent effect” and the logIC50 is recorded as 0.4761. For the same molecule, the IC50 with Blood [4] (Homo sapiens, Blood) came to 2790 nM. For the same molecule, in the assay with Blood [5], the Activity entry is “Dose-dependent effect” and the logIC50 came to 0.446.
`CCOC(=O)[C@]1(c2ccccc2)N=C(c2ccccc2)N(Cc2ccccc2)[C@@H]1c1ccccc1` (racemic): the Activity entry in the assay on HeLa [2], in the assay with Blood [4] and in the assay on Blood [5] was “Dose-dependent effect” throughout. For the same molecule, the logEC50 was 0.4 in the assay on HeLa [2] and 0.67 with HeLa [6]. Besides, the outcome in the assay with HeLa [3] was inactive.
The molecule `O=C(O)[C@]1(c2ccccc2)N=C(c2ccccc2)N(Cc2ccccc2)[C@@H]1c1ccccc1` (racemic; 1) [listing 1 of 2 here] showed an EC50 in assay [1] of 0.95 µM. The IC50 with Blood [4] (Homo sapiens, Blood) was above 20000 nM; with Blood [5] (Homo sapiens, Blood) it was above 20000 nM.
As for `O=C(O)[C@]1(c2ccccc2)N=C(c2ccccc2)N(Cc2ccccc2)[C@@H]1c1ccccc1` (racemic; 1) [listing 2 of 2 here], the Activity result in the assay with HeLa [2], in the assay with Blood [4] and in the assay on Blood [5] was “Dose-dependent effect” throughout. Further, in the assay with HeLa [3], the result was inactive.
On to `O=C(O)[C@]1(c2ccccc2)N=C(c2ccccc2)N(Cc2ccccc2)[C@@H]1c1ccccc1` (racemic; 2), for which the outcome with HeLa [2] and in the assay on HeLa [3] was inactive.
